Laboratory results from ChEMBL document CHEMBL2177043, “HIV-1 X4 activities of polycationic "viologen" based dendrimers by interaction with the chemokine receptor CXCR4: study of structure-activity relationship” (J Med Chem, 2012).
pIC50: −log10 of the molar value. Active and inactive are the calls of the source. The calls are words filed in the database; no cut-off is given here.

What was measured:
[1] = target: T1, C-C chemokine receptor type 5 (Homo sapiens, UniProt P51681); experiment: Antagonist activity against CCR5 expressed in U87.CD4.CCR5 cells assessed as inhibition of CCL3L1-induced calcium signaling incubated for 10 mins by FLIPR; type: functional, cell-based
T1 sequence (P51681 whole entry, looked up): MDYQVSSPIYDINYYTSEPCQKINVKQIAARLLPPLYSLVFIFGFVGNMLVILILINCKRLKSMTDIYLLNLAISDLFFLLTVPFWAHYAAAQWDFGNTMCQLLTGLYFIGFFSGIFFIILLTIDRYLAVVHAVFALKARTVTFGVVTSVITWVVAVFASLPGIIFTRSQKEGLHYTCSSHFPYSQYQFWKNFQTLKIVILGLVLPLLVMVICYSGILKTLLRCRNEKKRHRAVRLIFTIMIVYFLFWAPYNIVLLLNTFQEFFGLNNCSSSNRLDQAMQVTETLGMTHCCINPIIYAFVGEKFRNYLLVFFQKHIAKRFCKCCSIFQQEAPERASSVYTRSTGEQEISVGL
Method in brief: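 U87.CD4.CCR5 cells seeded at 2 × 10⁴/well on 0.2% gelatin the day before, loaded with 4 μM Fluo-3 AM for 45 min at 37 °C, washed, then preincubated with compounds at varied concentrations in assay buffer for 10 min at 37 °C. Stimulated with 10 ng/mL LD78β (CCL3L1); Ca²⁺ flux recorded by FLIPR.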

[2] = Cytotoxicity against human MT4 cells by MTT assay; type: cell-based
[3] = target: T2, C-X-C chemokine receptor type 4 (Homo sapiens, UniProt P61073); experiment: Inhibition of anti-CXCR4 mAbs clone 173 binding to CXCR4 in human SUPT1 cells incubated for 30 mins by FACS
T2 sequence (P61073 whole entry): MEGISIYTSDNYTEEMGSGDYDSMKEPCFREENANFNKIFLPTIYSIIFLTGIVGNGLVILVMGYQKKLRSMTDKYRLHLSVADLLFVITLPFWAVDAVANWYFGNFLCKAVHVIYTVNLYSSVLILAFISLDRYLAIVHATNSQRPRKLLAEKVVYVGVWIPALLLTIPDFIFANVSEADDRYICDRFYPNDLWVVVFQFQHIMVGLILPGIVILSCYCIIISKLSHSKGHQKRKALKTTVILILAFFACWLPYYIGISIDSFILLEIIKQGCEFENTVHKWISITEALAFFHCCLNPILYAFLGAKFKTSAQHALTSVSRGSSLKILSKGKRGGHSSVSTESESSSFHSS

[4] = target: T2, C-X-C chemokine receptor type 4; experiment: Inhibition of anti-CXCR4 mAbs clone 12G5 binding to CXCR4 in human SUPT1 cells incubated for 30 mins by FACS
[5] = target: T2, C-X-C chemokine receptor type 4; experiment: Inhibition of anti-CXCR4 mAbs clone 1D9 binding to CXCR4 in human SUPT1 cells incubated for 30 mins by FACS
[6] = system: Human immunodeficiency virus 1; experiment: Antiviral activity against X4 HIV1 NL4.3 infected in human MT4 cells assessed as inhibition of viral replication pre-incubated for 30 mins […]; type: functional, organism-based; conditions: Human immunodeficiency virus 1, NL4.3, MT4
[7] = Cytotoxicity against human PBMC cells by MTT assay; type: cell-based
[8] = target: T2, C-X-C chemokine receptor type 4; experiment: Antagonist activity against CXCR4 expressed in U87.CD.CXCR4 cells assessed as inhibition of CXCL12-induced calcium signaling incubated for 10 mins by FLIPR; type: functional, cell-based
Method in brief: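 U87.CD4.CXCR4 cells seeded at 2 × 10⁴/well on 0.2% gelatin the day before, loaded with 4 μM Fluo-3 AM for 45 min at 37 °C, washed, then preincubated with compounds at varied concentrations in assay buffer for 10 min at 37 °C. Challenged with 25 ng/mL CXCL12; Ca²⁺ flux followed over time by FLIPR.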

[9] = target: T2, C-X-C chemokine receptor type 4; experiment: Inhibition of CXCL-12'AF647 binding to CXCR4 in human SUPT1 cells incubated for 15 mins by FACS; type: cell-based
Method in brief: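 SupT1 cells (high CXCR4) washed, then incubated 15 min at room temperature with compounds at varied concentrations in HBSS containing 20 mM HEPES and 0.2% BSA, pH 7.4. CXCL12-AF647 added at 25 ng/mL final for 30 min at room temperature. Cells washed, fixed in 1% paraformaldehyde, and read by flow cytometry on FL4.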

[10] = system: Human immunodeficiency virus 1; experiment: Antiviral activity against X4 HIV1 NL4.3 infected in human PBMC assessed as inhibition of viral replication pre-incubated for 30 mins measured 5 days post infection by MTT assay; type: functional, organism-based; conditions: Human immunodeficiency virus 1, NL4.3
Method in brief: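 Human PBMC infected with HIV-1 NL4.3. IC₅₀ is the concentration inhibiting viral replication by 50%, averaged over two independent experiments. Cytotoxicity (CC₅₀, 50% loss of PBMC viability) evaluated in the same assay.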

[11] = target: T1, C-C chemokine receptor type 5; experiment: Agonist activity against CCR5 expressed in U87.CD4.CCR5 cells assessed as stimulation of calcium signaling incubated for 10 mins by FLIPR
[12] = target: T1, C-C chemokine receptor type 5; experiment: Antagonist activity against CCR5 expressed in U87.CD4.CCR5 cells assessed as inhibition of CCL3L1-induced calcium signaling incubated for 10 mins by FLIPR
[13] = target: T2, C-X-C chemokine receptor type 4; experiment: Agonist activity against CXCR4 expressed in U87.CD.CXCR4 cells assessed as stimulation of calcium signaling incubated for 10 mins by FLIPR; type: functional, cell-based
Method in brief: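 U87.CD4 cells stably carrying CXCR4 or CCR5, trypsinized and seeded at 2 × 10⁴ cells/well on 0.2% gelatin the day before. Loaded with Fluo-3 AM (4 μM, 45 min, 37 °C), washed, then exposed to test agents alone at varied concentrations in assay buffer for 10 min at 37 °C. Cytosolic Ca²⁺ rise monitored over time by FLIPR to detect any agonist-triggered signal.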

| Compound | pIC50 [1] | CC50 [2] | pIC50 [3] | pIC50 [4] | pIC50 [5] | IC50 [6] | CC50 [7] | pIC50 [8] | pIC50 [9] | IC50 [10] | Activity [11] | inhibition [3] | inhibition [4] | inhibition [5] | inhibition [12] | inhibition [8] | Activity [13] |
| --- | --- | --- | --- | --- | --- | --- | --- | --- | --- | --- | --- | --- | --- | --- | --- | --- | --- |
| Cc1cn(CCC[n+]2ccc(-c3cc[n+](Cc4cc(C[n+]5ccc(-c6cc[n+](CCCn7cc(C)c(=O)[nH]c7=O)cc6)cc5)cc(C[n+]5ccc(-c6cc[n+](Cc7cc(C[n+]8ccc(-c9cc[n+](Cc%10cc(C[n+]%11ccc(-c%12cc[n+](CCCn%13cc(C)c(=O)[nH]c%13=O)cc%12)cc%11)cc(C[n+]%11ccc(-c%12cc[n+](CCCn%13cc(C)c(=O)[nH]c%13=O)cc%12)cc%11)c%10)cc9)cc8)cc(-[n+]8ccc(-c9cc[n+](-c%10cc(C[n+]%11ccc(-c%12cc[n+](Cc%13cc(C[n+]%14ccc(-c%15cc[n+](CCCn%16cc(C)c(=O)[nH]c%16=O)cc%15)cc%14)cc(C[n+]%14ccc(-c%15cc[n+](CCCn%16cc(C)c(=O)[nH]c%16=O)cc%15)cc%14)c%13)cc%12)cc%11)cc(C[n+]%11ccc(-c%12cc[n+](Cc%13cc(C[n+]%14ccc(-c%15cc[n+](CCCn%16cc(C)c(=O)[nH]c%16=O)cc%15)cc%14)cc(C[n+]%14ccc(-c%15cc[n+](CCCn%16cc(C)c(=O)[nH]c%16=O)cc%15)cc%14)c%13)cc%12)cc%11)c%10)cc9)cc8)c7)cc6)cc5)c4)cc3)cc2)c(=O)[nH]c1=O.F[P-](F)(F)(F)(F)F.F[P-](F)(F)(F)(F)F.F[P-](F)(F)(F)(F)F.F[P-](F)(F)(F)(F)F.F[P-](F)(F)(F)(F)F.F[P-](F)(F)(F)(F)F.F[P-](F)(F)(F)(F)F.F[P-](F)(F)(F)(F)F.F[P-](F)(F)(F)(F)F.F[P-](F)(F)(F)(F)F.F[P-](F)(F)(F)(F)F.F[P-](F)(F)(F)(F)F.F[P-](F)(F)(F)(F)F.F[P-](F)(F)(F)(F)F.F[P-](F)(F)(F)(F)F.F[P-](F)(F)(F)(F)F.F[P-](F)(F)(F)(F)F.F[P-](F)(F)(F)(F)F.F[P-](F)(F)(F)(F)F.F[P-](F)(F)(F)(F)F.F[P-](F)(F)(F)(F)F.F[P-](F)(F)(F)(F)F.F[P-](F)(F)(F)(F)F.F[P-](F)(F)(F)(F)F.F[P-](F)(F)(F)(F)F.F[P-](F)(F)(F)(F)F | 5.44 | 19 µg/mL | 6.68 | 6.63 | 6.49 | 1.5 µg/mL | 20 µg/mL | 6.56 | 6.68 | 0.41 µg/mL |  |  |  |  |  |  |  |
| c1cc(CN2CCCNCCNCCCNCC2)ccc1CN1CCCNCCNCCCNCC1 [PLERIXAFOR] |  | > 10 µg/mL |  |  |  |  | > 10 µg/mL |  |  |  |  |  |  |  |  |  |  |
| Cc1cn(CCC[n+]2ccc(-c3cc[n+](Cc4cc(C[n+]5ccc(-c6cc[n+](CCCn7cc(C)c(=O)[nH]c7=O)cc6)cc5)cc(C[n+]5ccc(-c6cc[n+](Cc7cc(C[n+]8ccc(-c9cc[n+](Cc%10cc(C[n+]%11ccc(-c%12cc[n+](CCCn%13cc(C)c(=O)[nH]c%13=O)cc%12)cc%11)cc(C[n+]%11ccc(-c%12cc[n+](CCCn%13cc(C)c(=O)[nH]c%13=O)cc%12)cc%11)c%10)cc9)cc8)cc(C[n+]8ccc(-c9cc[n+](Cc%10cc(C[n+]%11ccc(-c%12cc[n+](CCCn%13cc(C)c(=O)[nH]c%13=O)cc%12)cc%11)cc(C[n+]%11ccc(-c%12cc[n+](CCCn%13cc(C)c(=O)[nH]c%13=O)cc%12)cc%11)c%10)cc9)cc8)c7)cc6)cc5)c4)cc3)cc2)c(=O)[nH]c1=O.F[P-](F)(F)(F)(F)F.F[P-](F)(F)(F)(F)F.F[P-](F)(F)(F)(F)F.F[P-](F)(F)(F)(F)F.F[P-](F)(F)(F)(F)F.F[P-](F)(F)(F)(F)F.F[P-](F)(F)(F)(F)F.F[P-](F)(F)(F)(F)F.F[P-](F)(F)(F)(F)F.F[P-](F)(F)(F)(F)F.F[P-](F)(F)(F)(F)F.F[P-](F)(F)(F)(F)F.F[P-](F)(F)(F)(F)F.F[P-](F)(F)(F)(F)F.F[P-](F)(F)(F)(F)F.F[P-](F)(F)(F)(F)F.F[P-](F)(F)(F)(F)F.F[P-](F)(F)(F)(F)F | 5.73 | 10 µg/mL | 6.39 | 6.45 | 6.29 | 1.8 µg/mL | 20 µg/mL | 6.55 | 6.64 | 0.89 µg/mL |  |  |  |  |  |  |  |
| CC[n+]1ccc(-c2cc[n+](Cc3cc(C[n+]4ccc(-c5cc[n+](CC)cc5)cc4)cc(-[n+]4ccc(-c5cc[n+](-c6cc(C[n+]7ccc(-c8cc[n+](CC)cc8)cc7)cc(C[n+]7ccc(-c8cc[n+](CC)cc8)cc7)c6)cc5)cc4)c3)cc2)cc1.F[P-](F)(F)(F)(F)F.F[P-](F)(F)(F)(F)F.F[P-](F)(F)(F)(F)F.F[P-](F)(F)(F)(F)F.F[P-](F)(F)(F)(F)F.F[P-](F)(F)(F)(F)F.F[P-](F)(F)(F)(F)F.F[P-](F)(F)(F)(F)F.F[P-](F)(F)(F)(F)F.F[P-](F)(F)(F)(F)F | < 4.41 | > 100 µg/mL | 6.26 | 6.11 | 5.47 | 1.1 µg/mL | > 100 µg/mL | 4.62 | 5.24 | 5.6 µg/mL | inactive | Dose-dependent effect | Dose-dependent effect | Dose-dependent effect | Dose-dependent effect | Dose-dependent effect | inactive |
| CCc1cc[n+](-c2cc[n+](Cc3cc(C[n+]4ccc(-c5cc[n+](CC)cc5)cc4)cc(C[n+]4ccc(-c5cc[n+](Cc6cc(C[n+]7ccc(-c8cc[n+](Cc9cc(C[n+]%10ccc(-c%11cc[n+](CC)cc%11)cc%10)cc(C[n+]%10ccc(-c%11cc[n+](CC)cc%11)cc%10)c9)cc8)cc7)cc(-[n+]7ccc(-c8cc[n+](-c9cc(C[n+]%10ccc(-c%11cc[n+](Cc%12cc(C[n+]%13ccc(-c%14cc[n+](CC)cc%14)cc%13)cc(C[n+]%13ccc(-c%14cc[n+](CC)cc%14)cc%13)c%12)cc%11)cc%10)cc(C[n+]%10ccc(-c%11cc[n+](Cc%12cc(C[n+]%13ccc(-c%14cc[n+](CC)cc%14)cc%13)cc(C[n+]%13ccc(-c%14cc[n+](CC)cc%14)cc%13)c%12)cc%11)cc%10)c9)cc8)cc7)c6)cc5)cc4)c3)cc2)cc1.F[P-](F)(F)(F)(F)F.F[P-](F)(F)(F)(F)F.F[P-](F)(F)(F)(F)F.F[P-](F)(F)(F)(F)F.F[P-](F)(F)(F)(F)F.F[P-](F)(F)(F)(F)F.F[P-](F)(F)(F)(F)F.F[P-](F)(F)(F)(F)F.F[P-](F)(F)(F)(F)F.F[P-](F)(F)(F)(F)F.F[P-](F)(F)(F)(F)F.F[P-](F)(F)(F)(F)F.F[P-](F)(F)(F)(F)F.F[P-](F)(F)(F)(F)F.F[P-](F)(F)(F)(F)F.F[P-](F)(F)(F)(F)F.F[P-](F)(F)(F)(F)F.F[P-](F)(F)(F)(F)F.F[P-](F)(F)(F)(F)F.F[P-](F)(F)(F)(F)F.F[P-](F)(F)(F)(F)F.F[P-](F)(F)(F)(F)F.F[P-](F)(F)(F)(F)F.F[P-](F)(F)(F)(F)F.F[P-](F)(F)(F)(F)F.F[P-](F)(F)(F)(F)F | 4.92 | 34 µg/mL | 6.69 | 6.46 | 6.35 | 0.9 µg/mL | 100 µg/mL | 6.27 | 6.55 | 0.12 µg/mL |  |  |  |  |  |  |  |
